For series [1], the system named is Thoracic aorta. Nature of the series: Vasorelaxing activity in Wistar rat endothelium-denuded thoracic aorta ring assessed as reduction in 30 mM KCl-induced contraction after 15 mins in presence of 1 uM glibenclamide. The format is functional, tissue-based. The conditions noted are these: 0.25 h, in the assay text read “endothelium-intact” for “endothelium-denuded”. In short, it runs like this: (§1)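 Female Wistar rat aortic rings were contracted with 30 mM KCl while continuously bathed in 1 or 10 µM glibenclamide. Compound in DMSO was added cumulatively up to 300 µM, each step held ≥15 min to a plateau. EC50 was derived by non-linear regression and compared with the EC50 obtained without glibenclamide.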

In series [2] the test system is Thoracic aorta. Put plainly: Vasorelaxing activity in Wistar rat endothelium-denuded thoracic aorta ring assessed as reduction in 30 mM KCl-induced contraction after 15 mins in presence of 10 uM glibenclamide. The conditions noted are these: 0.25 h, in the assay text read “endothelium-intact” for “endothelium-denuded”. The format is functional, tissue-based. In short, it runs like this:
as §1

Series [3] has as its system Thoracic aorta. Nature of the series: Vasorelaxing activity in Wistar rat endothelium-denuded thoracic aorta ring assessed as reduction in 80 mM KCl-induced contraction after 15 mins. The format is functional, tissue-based. The following applies: 0.25 h, in the assay text read “endothelium-intact” for “endothelium-denuded”. In short, it runs like this:
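Female Wistar rat aortic rings were depolarized with an 80 mM KCl solution (NaCl 43.6 mM). Once the plateau was reached, compound in DMSO was added cumulatively up to 300 µM. EC50 was obtained by non-linear regression of concentration-response curves.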

In series [4] the test system is Trachea. Put plainly: Tracheorelaxant activity in Wistar rat trachea tonus assessed as reduction in 30 mM KCl-induced contraction after 15 mins. The format is functional, tissue-based. The following applies: 0.25 h. Put shortly: (§2)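 Trachea rings (3-4 mm) from female Wistar rats were held in a 10 ml organ bath under the same conditions as the aorta and contracted with 30 mM KCl. Compound in DMSO was added cumulatively. EC50 was derived by non-linear regression; Emax is % relaxation at 100 µM.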

Series [5] deals with Trachea. Put plainly: Tracheorelaxant activity in Wistar rat trachea tonus assessed as reduction in 30 mM KCl-induced contraction at 100 uM after 15 mins relative to control. The format is functional. The following applies: 0.25 h. Put shortly: as §2
For the next series, the system named is Trachea/thoracic aorta. Nature of the series: Ratio of EC50 for Wistar rat trachea tonus to EC50 for Wistar rat endothelium-denuded thoracic aorta ring. The following applies: in the assay text read “endothelium-intact” for “endothelium-denuded”. The format is functional. Put shortly: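 Ratio of trachea EC50 to aorta EC50, both measured against 30 mM KCl contraction in female Wistar rat rings, with cumulative compound addition in DMSO and EC50 from non-linear regression.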

In series [6] the test system is VSMC. Nature of the series: Induction of elastin synthesis in rat VSMC at 50 uM after 48 hrs by ELISA relative to control. The format is functional. Put shortly: (§3)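 Rat aortic VSMCs (collagenase/elastase digestion of intima-media, grown in DMEM 20% FBS on gelatin) serum-starved overnight in 1% FBS-DMEM, seeded 25000 cells/well, then exposed 48 h to compound in DMSO (<1% final); DMSO-only negative control, diazoxide reference. Fixed cells immunostained for elastin with HRP secondary, TMB substrate, absorbance 450 nm; 5-7 wells per concentration.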
On the technique in general: In an ELISA, binding on a coated surface is turned into a signal by an enzyme label.

Series [7] concerns VSMC. Nature of the series: Induction of elastin synthesis in rat VSMC at 20 uM after 48 hrs by ELISA. The format is functional, cell-based. In short, it runs like this: as §3
The subject of series [8] is Thoracic aorta. Nature of the series: Vasorelaxing activity in Wistar rat endothelium-intact thoracic aorta ring assessed as reduction in 30 mM KCl-induced contraction after 15 mins. The following applies: 0.25 h.
Series [9] relates to Thoracic aorta. Nature of the series: Vasorelaxing activity in Wistar rat endothelium-intact thoracic aorta ring assessed as reduction in 30 mM KCl-induced contraction at 300 uM after 15 mins relative to DMSO. The conditions noted are these: 0.25 h.
Series [10] in a line: Ionozation constant, pKa of the compound at pH 3 to 12 at 25 degC by UV/VIS spectrophotometric method. The format is physicochemical.

The source made the active and inactive calls. The rule behind the calls is not given here.

The term EC50 denotes the concentration giving half of the maximal effect. A word on the Emax: it is the greatest response seen or fitted, relative to the assay's reference. With `COc1ccc(Cl)cc1C(C)NC(=O)N(C)S(=O)(=O)c1ccccc1` (racemic), the 50% effective concentration (EC50) with Thoracic aorta [1] is 6.7 µM; in the series with Thoracic aorta [2] it was 8.6 µM; in the series with Thoracic aorta [3], 5.3 µM; with Trachea [4], 1.7 µM; with Thoracic aorta [8], 7.2 µM. Besides, the maximum response (Emax) was determined as 154% in the series with Trachea [5] and 103% in the series with Thoracic aorta [9]. Further, the “Ratio EC50” value in the series on Trachea/thoracic aorta was determined as 0.2. Further, the outcome in the series on VSMC [6] and in the series on VSMC [7] was Active.

For orientation: pKa means the negative logarithm of the acid dissociation constant. As to `CC(NC(=O)NS(=O)(=O)c1ccc(Cl)cc1)c1cc(Br)ccc1OCc1ccccc1` (racemic), the concentration for a half-maximal effect (EC50) in the series with Thoracic aorta [1] was 78.4 µM; in the series with Thoracic aorta [2], 54.6 µM; in the series with Thoracic aorta [3], 61.6 µM; with Trachea [4], 30.8 µM; with Thoracic aorta [8], 57.5 µM. Besides, the figures for the maximal response (Emax) with Trachea [5] and in the series on Thoracic aorta [9] were 161% and 95.1%, respectively. Moreover, in the series on Trachea/thoracic aorta, the “Ratio EC50” value was 0.5. In addition, in the series on VSMC [6], the outcome was Active. Moreover, the outcome with VSMC [7] was inactive. Besides, the pKa in [10] amounted to 5.31.

Take `COc1ccc(Br)cc1C(C)NC(=O)N(C)S(=O)(=O)c1ccc(Cl)cc1` (racemic): the results for the 50% effective concentration (EC50) in the series on Trachea [4] and in the series with Thoracic aorta [8] were 39.3 µM and 19.1 µM, respectively. Also, the Emax in the series with Trachea [5] came to 125%; in the series with Thoracic aorta [9], 93.6%. Moreover, the “Ratio EC50” value with Trachea/thoracic aorta was 2.

For `Cc1ccc(OCc2ccccc2)c(C(C)NC(=O)NS(=O)(=O)c2ccc(Cl)cc2)c1` (racemic), the EC50 in the series with Thoracic aorta [1] was 90.5 µM; in the series with Thoracic aorta [2], 69.3 µM; in the series with Thoracic aorta [3], 60.9 µM; in the series with Trachea [4] it was 30.4 µM; with Thoracic aorta [8] it was 65.3 µM. For the same compound, the Emax with Trachea [5] amounted to 172%; with Thoracic aorta [9], 126%. For the same compound, the “Ratio EC50” value with Trachea/thoracic aorta is reported as 0.5. Also, the outcome in the series with VSMC [6] and in the series with VSMC [7] was inactive.

Consider `CCOc1ccc(Cl)cc1C(C)NC(=O)N(C)S(=O)(=O)c1ccccc1` (stereo not given), for which the outcome in the series with VSMC [6] was Active. Further, in the series on VSMC [7], the outcome was inactive. Further, the concentration for a half-maximal effect (EC50) in the series with Thoracic aorta [8] is 10.5 µM. Also, in the series with Thoracic aorta [9], the maximal effect (Emax) was determined as 104%.

Take `COc1ccc(Br)cc1C(C)NC(=O)N(C)S(=O)(=O)c1ccc(C)cc1` (stereo not given): the 50% effective concentration (EC50) in the series with Trachea [4] was 12.8 µM; in the series with Thoracic aorta [8], 19.1 µM. The results for the Emax in the series with Trachea [5] and with Thoracic aorta [9] were 143% and 97.7%, respectively. For the same compound, the “Ratio EC50” value in the series on Trachea/thoracic aorta is reported as 0.7.

Turning to `CC1(C)Oc2ccc(C#N)cc2[C@H](N2CCCC2=O)[C@H]1O` [(-)-CROMAKALIM], the EC50 with Thoracic aorta [1] is 3.4 µM; in the series on Thoracic aorta [2] it was 87.2 µM; in the series on Thoracic aorta [3], 191 µM; in the series with Trachea [4], 124 µM; in the series with Thoracic aorta [8] it was 0.13 µM. Moreover, the Emax in the series on Trachea [5] turned out to be 70.1%. Moreover, the “Ratio EC50” value in the series with Trachea/thoracic aorta is on record as 956.9.

On to `CCOc1ccc(Br)cc1C(C)NC(=O)N(C)S(=O)(=O)c1ccccc1` (racemic), for which the values for the EC50 with Trachea [4] and in the series with Thoracic aorta [8] were 8.4 µM and 19.8 µM, respectively. The Emax in the series on Trachea [5] was 137%; in the series on Thoracic aorta [9] it was 104%. For the same compound, the “Ratio EC50” value in the series with Trachea/thoracic aorta turned out to be 0.4.

With `COc1ccc(CCN(C)CCCC(C#N)(c2ccc(OC)c(OC)c2)C(C)C)cc1OC` (stereo not given) [VERAPAMIL], the concentration for a half-maximal effect (EC50) was found to be 0.07 µM in the series on Thoracic aorta [1]; 0.07 µM in the series with Thoracic aorta [2]; 0.05 µM in the series with Thoracic aorta [3]; 0.89 µM in the series with Trachea [4]; 0.06 µM in the series with Thoracic aorta [8]. For the same compound, in the series on Trachea/thoracic aorta, the “Ratio EC50” value is 28.7.

In the case of `COc1ccc(Br)cc1C(C)NC(=O)N(C)S(=O)(=O)c1ccccc1` (racemic), the EC50 was determined as 8.4 µM in the series with Trachea [4] and 16.8 µM with Thoracic aorta [8]. In addition, the maximum response (Emax) in the series with Trachea [5] turned out to be 125%; in the series with Thoracic aorta [9], 98%. In addition, the “Ratio EC50” value in the series with Trachea/thoracic aorta is on record as 0.5.

The compound `CC1=Nc2ccc(Cl)cc2S(=O)(=O)N1` [DIAZOXIDE] returned an Activity in the series with VSMC [6] of 92%. Moreover, the outcome in the series with VSMC [7] was inactive.

Source of the values: ChEMBL document CHEMBL4145465, “Design, synthesis and biological evaluation of novel ring-opened cromakalim analogues with relaxant effects on vascular and respiratory smooth muscles and as stimulators of elastin synthesis” (Eur J Med Chem, 2018).
